Experimental data from ChEMBL document CHEMBL1821616, “New insights into the structural requirements for pro-apoptotic agents based on 2,4-diaminoquinazoline, 2,4-diaminopyrido[2,3-d]pyrimidine and 2,4-diaminopyrimidine derivatives” (Eur J Med Chem, 2011).
Calls of active or inactive are those of the source. The calls are words filed in the database; no cut-off is given here.

Legend:
T-24 [1] = test: Induction of apoptosis in human T24 cells assessed as DNA fragmentation after 48 hrs by ELISA relative to control; type: functional
In short: (§1)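 DNA fragmentation was measured with the Cell Death Detection ELISA Plus kit after treatment of cultured tumour cells. The signal is expressed relative to untreated control cultures, which are set to 1.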

MDA-MB-231 [2] = test: Cytotoxicity against human MDA-MB-231 cells after 72 hrs by neutral red dye assay; type: functional, cell-based; settings: MDA-MB-231, 72 h
In short: (§2)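 Human tumour cells were grown as monolayers with 10% FBS and penicillin/streptomycin at 37 °C in 5% CO2 (HT-29 and T-24 in McCoy's, MDA-MB-231 in Leibovitz). They were exposed to compound in DMSO (≤0.5% v/v final) at screening concentrations of 20 and 100 μM for 72 h and read by neutral red uptake. Survival is relative to cells given DMSO only, in triplicate.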

T-24 [3] = test: Cytotoxicity against human T24 cells assessed as cell survival at 100 uM after 72 hrs by neutral red dye assay; type: functional; settings: T-24, 72 h, read-out: Survival
In short: (§3)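 HT-29 and T-24 cells were grown in McCoy's medium and MDA-MB-231 in Leibovitz, each with 10% FBS plus penicillin/streptomycin, as monolayers at 37 °C in 5% CO2. Compounds in DMSO (≤0.5% v/v final) were applied for 72 h. Survival was read by neutral red uptake against 0.5% DMSO-treated cells, as the mean of triplicates.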

T-24 [4] = test: Cytotoxicity against human T24 cells after 72 hrs by neutral red dye assay; type: functional, cell-based; settings: T-24, 72 h; in short: as §2
HT-29 [5] = test: Cytotoxicity against human HT-29 cells after 72 hrs by neutral red dye assay; type: functional, cell-based; settings: HT-29, 72 h; in short: as §2
MDA-MB-231 [6] = test: Cytotoxicity against human MDA-MB-231 cells assessed as cell survival at 100 uM after 72 hrs by neutral red dye assay; type: functional; settings: MDA-MB-231, 72 h, read-out: Survival; in short: as §3
MDA-MB-231 [7] = test: Induction of apoptosis in human MDA-MB-231 cells assessed as DNA fragmentation after 24 hrs by ELISA relative to control; type: functional; in short: as §1
[8] = Cytotoxicity against human CRL11233 cells assessed as cell survival at 20 to 100 uM after 72 hrs by neutral red dye assay; type: cell-based; settings: read-out: Survival
In short: (§4)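 The non-tumoral lines were grown with 10% FBS plus penicillin/streptomycin, as monolayers at 37 °C in 5% CO2: CRL-8799 in MEG medium and CRL-11233 in BEGM. Compounds in DMSO (≤0.5% v/v final) were applied for 72 h. Survival was read by neutral red uptake against 0.5% DMSO solvent-treated controls, as the mean of triplicates.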

HT-29 [9] = test: Cytotoxicity against human HT-29 cells assessed as cell survival at 100 uM after 72 hrs by neutral red dye assay; type: functional; settings: HT-29, 72 h, read-out: Survival; in short: as §3
[10] = Cytotoxicity against human CRL8799 cells assessed as cell survival at 20 to 100 uM after 72 hrs by neutral red dye assay; type: cell-based; settings: read-out: Survival; in short: as §4
HT-29 [11] = test: Induction of apoptosis in human HT-29 cells assessed as DNA fragmentation after 48 hrs by ELISA relative to control; type: functional; in short: as §1
HT-29 [12] = test: Induction of apoptosis in human HT-29 cells assessed as caspase3 activation at IC50 after 48 hrs by FACS analysis relative to control; type: functional
In short: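 Active caspase-3 was detected by flow cytometry with a FITC anti-active-caspase-3 antibody kit, with readings at 14, 24 and 48 h. Treated cells were compared with untreated control cells. Results are scored as (+) for an increase of about 50% and (++) for a larger rise.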

SMILES | Activity (T-24 [1]) | IC50 (MDA-MB-231 [2]) [µM] | viability at 100 µM (T-24 [3]) [%] | IC50 (T-24 [4]) [µM] | IC50 (HT-29 [5]) [µM] | viability at 100 µM (MDA-MB-231 [6]) [%] | Activity (MDA-MB-231 [7]) | viability at 72 h, up to 100 µM [8] [%] | viability at 100 µM (HT-29 [9]) [%] | viability at 72 h, up to 100 µM [10] [%] | Activity (HT-29 [11]) | fold change (FC) (T-24 [1]) | fold change (FC) (MDA-MB-231 [7]) | fold change (FC) (HT-29 [11]) | Activity (HT-29 [12]) [%]
CCCCCCNc1nc(NCCCCCC)c2ccccc2n1 | inactive | 7.56 | < 45 | 23.3 | 5.81 | < 45 | inactive | 0 | < 45 | 2 | inactive | – | – | – | –
Clc1ccc(CNc2nc(NCc3ccc(Cl)cc3)c3ccccc3n2)cc1 | – | 4.26 | < 45 | 6.41 | 5.89 | < 45 | inactive | 0 | < 45 | 0 | inactive | 2 | – | – | –
CCCCCCNc1nc(SC(C)C)nc2ncccc12 | – | 4.5 | < 45 | 15.8 | 20.2 | < 45 | – | – | < 45 | – | – | 1.6 | 2.9 | – | –
CCCCNc1nc(SCCCC)nc2ncccc12 | – | 8.4 | < 45 | 10.6 | 13.6 | < 45 | – | – | < 45 | – | inactive | 3.7 | – | – | –
Clc1ccc(CNc2nc(NCc3ccc(Cl)cc3)c3cccnc3n2)cc1 | – | 8.3 | < 45 | 11 | 15 | < 45 | – | 100 | < 45 | 0 | inactive | 1.9 | 1.3 | – | –
CCCCNc1nc(NCCCC)c2ccccc2n1 | inactive | 1.09 | < 45 | 19.3 | 6.96 | < 45 | inactive | 1 | < 45 | 4 | – | – | – | 1.5 | –
Cc1ccc(CNc2nc(NCc3ccc(C)cc3)c3ccccc3n2)cc1 | – | 5.47 | < 45 | 15.4 | 4.42 | < 45 | inactive | 33 | < 45 | 13 | – | 4.3 | – | 5.2 | –
CCCCCCNc1nc(NCCCCCC)c2cccnc2n1 | – | 2.1 | < 45 | 4.6 | 4.23 | < 45 | – | – | < 45 | – | – | – | – | – | –
Cc1ccc(CNc2nc(NCc3ccc(C)cc3)c3cccnc3n2)cc1 | – | 3.2 | < 45 | 5 | 7.5 | < 45 | – | 100 | < 45 | 95 | inactive | 2.7 | 4 | – | –
Brc1ccc(CCNc2nc(NCCc3ccc(Br)cc3)c3cccnc3n2)cc1 | – | 2.7 | < 45 | 11.5 | 4.1 | < 45 | inactive | 100 | < 45 | 90 | – | 1.5 | – | 7.2 | –
c1ccc(CCNc2ccnc(NCCc3ccccc3)n2)cc1 | – | 3.01 | < 45 | 9.14 | 6.97 | < 45 | – | 5 | < 45 | 5 | inactive | 1.2 | 1.3 | – | –
CCCCCNc1nc(NCCCCC)c2cccnc2n1 | – | 1.2 | < 45 | 0.7 | 0.58 | < 45 | – | 54 | < 45 | 100 | – | 4.4 | 2.8 | 0.9 | –
Clc1ccc(CNc2ccnc(NCc3ccc(Cl)cc3)n2)cc1 | inactive | 2 | < 45 | 8.5 | 9.8 | < 45 | – | – | < 45 | 0 | – | – | 2.2 | 2.7 | –
CCCCCCNc1nc(SCCCCC)nc2ncccc12 | inactive | 9 | < 45 | 18.5 | 18.4 | < 45 | – | – | < 45 | – | inactive | – | – | – | –
CCNc1nc(SCC)nc2ncccc12 | – | 18.7 | < 45 | 20.1 | 26.2 | < 45 | – | – | < 45 | – | inactive | 1.3 | 2 | – | –
c1ccc2c(CCNc3nc(NCCc4c[nH]c5ccccc45)c4cccnc4n3)c[nH]c2c1 | inactive | 5.1 | < 45 | 7.7 | 3 | < 45 | inactive | – | < 45 | 56 | – | – | – | 3 | 75
COc1ccc(CNc2ccnc(NCc3ccc(OC)cc3)n2)cc1 | – | 1.5 | < 45 | 18.7 | 12.6 | < 45 | – | – | < 45 | 0 | – | 1.5 | 2.4 | 1.9 | –
CCCNc1nc(NCCC)c2ccccc2n1 | – | 4.43 | < 45 | 28.9 | 18.9 | < 45 | inactive | 66 | < 45 | 0 | inactive | 2 | – | – | –
Cc1ccc(CNc2ccnc(NCc3ccc(C)cc3)n2)cc1 | – | 19.1 | < 45 | 22.2 | 14.9 | < 45 | – | 1 | < 45 | 6 | – | 4.8 | 1.5 | 2 | –
CCCCCCCNc1nc(SC(C)C)nc2ncccc12 | – | 7 | < 45 | 8 | 24.4 | < 45 | – | – | < 45 | – | inactive | 1.5 | – | – | –
CCCCCCNc1nc(SCC)nc2ncccc12 | – | 1.4 | < 45 | 5.9 | 22.5 | < 45 | – | – | < 45 | – | – | 1.5 | 3.3 | 8.1 | 75
CCCCNc1nc(SCC)nc2ncccc12 | – | 9.2 | < 45 | 20.9 | 25.3 | < 45 | – | – | < 45 | – | – | 1.5 | 2.2 | 1.2 | –
CCCCNc1nc(SC(C)C)nc2ncccc12 | inactive | 15.7 | < 45 | 12.3 | 32.1 | < 45 | – | – | < 45 | – | inactive | – | 1.3 | – | –
